Target: Cytochrome P450 2C9 (Homo sapiens, UniProt P11712)
Sequence (P11712 whole entry): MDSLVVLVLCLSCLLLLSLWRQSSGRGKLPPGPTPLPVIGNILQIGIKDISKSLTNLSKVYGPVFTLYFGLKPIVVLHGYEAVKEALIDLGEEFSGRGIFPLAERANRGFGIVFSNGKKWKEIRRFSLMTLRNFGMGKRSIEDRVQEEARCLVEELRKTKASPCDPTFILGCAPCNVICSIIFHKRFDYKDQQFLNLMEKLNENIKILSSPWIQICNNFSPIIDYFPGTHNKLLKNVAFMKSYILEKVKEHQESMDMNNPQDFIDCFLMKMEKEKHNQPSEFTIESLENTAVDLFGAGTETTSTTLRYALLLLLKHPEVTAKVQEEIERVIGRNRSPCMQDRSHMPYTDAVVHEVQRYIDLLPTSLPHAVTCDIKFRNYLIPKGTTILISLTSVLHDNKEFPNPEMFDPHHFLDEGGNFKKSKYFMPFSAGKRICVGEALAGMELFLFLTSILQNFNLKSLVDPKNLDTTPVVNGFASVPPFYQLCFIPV
Test: Inhibition of CYP2C9
Assay type: ADME
Settings: not given
COc1cccc(NC(=O)Nc2cccn(Cc3c(F)cccc3Cl)c2=O)c1 showed an IC50 of 3.7 µM.

Target: Cytochrome P450 2D6 (Homo sapiens, UniProt P10635)
Sequence (P10635 whole entry): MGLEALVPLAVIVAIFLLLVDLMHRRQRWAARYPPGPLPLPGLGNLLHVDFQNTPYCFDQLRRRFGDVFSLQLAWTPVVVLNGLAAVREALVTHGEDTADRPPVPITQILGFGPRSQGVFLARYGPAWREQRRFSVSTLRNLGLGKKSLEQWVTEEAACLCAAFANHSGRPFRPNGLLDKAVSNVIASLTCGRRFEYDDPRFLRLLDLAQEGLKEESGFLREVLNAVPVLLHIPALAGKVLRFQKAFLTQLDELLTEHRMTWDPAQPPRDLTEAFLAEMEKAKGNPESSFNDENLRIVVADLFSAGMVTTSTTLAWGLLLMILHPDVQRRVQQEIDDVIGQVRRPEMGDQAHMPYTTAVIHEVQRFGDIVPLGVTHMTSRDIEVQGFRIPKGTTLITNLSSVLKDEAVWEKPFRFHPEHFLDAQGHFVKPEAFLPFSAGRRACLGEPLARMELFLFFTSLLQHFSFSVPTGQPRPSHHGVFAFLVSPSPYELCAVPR
Test: Inhibition of CYP2D6
Assay type: ADME
Settings: not given
In the case of COc1cccc(NC(=O)Nc2cccn(Cc3c(F)cccc3Cl)c2=O)c1, the IC50 is reported as > 25 µM.

Target: Cytochrome P450 3A4 (Homo sapiens, UniProt P08684)
Sequence (P08684 whole entry): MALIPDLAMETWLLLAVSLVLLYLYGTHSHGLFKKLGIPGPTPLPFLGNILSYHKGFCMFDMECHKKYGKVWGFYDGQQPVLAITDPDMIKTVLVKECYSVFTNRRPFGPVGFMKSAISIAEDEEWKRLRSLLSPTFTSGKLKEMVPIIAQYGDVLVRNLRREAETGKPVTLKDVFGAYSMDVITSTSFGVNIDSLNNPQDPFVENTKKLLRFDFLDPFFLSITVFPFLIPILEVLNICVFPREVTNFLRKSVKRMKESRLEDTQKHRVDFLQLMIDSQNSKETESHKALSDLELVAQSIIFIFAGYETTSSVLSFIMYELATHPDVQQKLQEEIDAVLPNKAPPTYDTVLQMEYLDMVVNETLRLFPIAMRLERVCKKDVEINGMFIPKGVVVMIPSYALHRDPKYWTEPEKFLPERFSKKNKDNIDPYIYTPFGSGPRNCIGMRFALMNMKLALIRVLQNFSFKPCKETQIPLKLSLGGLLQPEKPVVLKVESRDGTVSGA
Test: Inhibition of CYP3A4
Assay type: ADME
Settings: not given
With COc1cccc(NC(=O)Nc2cccn(Cc3c(F)cccc3Cl)c2=O)c1 the IC50 was > 25 µM.

System: not listed separately
Test: Permeability across artificial membrane
Assay type: ADME
Settings: PAMPA; read-out: permeability
In the case of COc1cccc(NC(=O)Nc2cccn(Cc3ccccc3Cl)c2=O)c1, the Papp is reported as 55 ×10⁻⁶ cm/s.
COc1cccc(NC(=O)Nc2cccn(Cc3c(F)cccc3Cl)c2=O)c1 gave a Papp of 22 ×10⁻⁶ cm/s.

System: not listed separately
Test: Clearance in rat blood at 1.2 mg/kg, iv and 2 mg/kg, po
Assay type: ADME, organism-based
Settings: not given
Summary of the method: (§1)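 Rats dosed at 1.2 mg/kg iv and 2.0 mg/kg po. Blood clearance, half-life, steady-state volume of distribution and oral bioavailability derived from the iv and po arms.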
For COc1cccc(NC(=O)Nc2cccn(Cc3ccccc3Cl)c2=O)c1, the clearance was 24 mL/min/kg.

System: not listed separately
Test: Half life in rat blood at 1.2 mg/kg, iv and 2 mg/kg, po
Assay type: ADME, organism-based
Settings: not given
Summary of the method: as §1
COc1cccc(NC(=O)Nc2cccn(Cc3ccccc3Cl)c2=O)c1 gave a half-life of 78 min.

System: not listed separately
Test: Volume of distribution at steady state in rat blood at 1.2 mg/kg, iv and 2 mg/kg, po
Assay type: ADME, organism-based
Settings: read-out: Vdss
Summary of the method: as §1
Compound COc1cccc(NC(=O)Nc2cccn(Cc3ccccc3Cl)c2=O)c1 has a Vd of 3.4 L/kg.

System: not listed separately
Test: Oral bioavailability in rat blood at 1.2 mg/kg, iv and 2 mg/kg, po
Assay type: ADME, organism-based
Settings: not given
Summary of the method: as §1
For COc1cccc(NC(=O)Nc2cccn(Cc3ccccc3Cl)c2=O)c1, the bioavailability was 27%.

Target: T1, Prostaglandin E2 receptor EP3 subtype (Homo sapiens, UniProt P43115)
T1 sequence (P43115 whole entry): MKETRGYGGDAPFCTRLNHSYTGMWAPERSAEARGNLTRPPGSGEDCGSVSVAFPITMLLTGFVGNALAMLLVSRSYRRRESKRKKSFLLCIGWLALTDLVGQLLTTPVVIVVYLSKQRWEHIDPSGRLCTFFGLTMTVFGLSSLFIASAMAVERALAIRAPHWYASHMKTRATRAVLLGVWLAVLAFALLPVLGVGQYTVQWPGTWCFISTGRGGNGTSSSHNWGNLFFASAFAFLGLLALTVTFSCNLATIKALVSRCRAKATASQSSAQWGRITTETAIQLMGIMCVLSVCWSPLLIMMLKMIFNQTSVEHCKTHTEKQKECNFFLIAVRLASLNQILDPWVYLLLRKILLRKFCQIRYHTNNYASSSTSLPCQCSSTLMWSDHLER
Test: Antagonist activity at human EP3 receptor expressed in human U2OS cells assessed as inhibition of PGE2-induced intracellular calcium mobilization by FLIPR assay
Assay type: functional, cell-based
Settings: not given
With COc1ccc(NC(=O)Nc2cccn(Cc3ccccc3Cl)c2=O)cc1 the Ki was > 25100 nM.
Compound Cc1cccc(NC(=O)Nc2cccn(Cc3ccccc3Cl)c2=O)c1 has a Ki of 251 nM.
CC(C)c1cccc(NC(=O)Nc2cccn(Cc3ccccc3Cl)c2=O)c1 showed a Ki of 63.1 nM.
For O=C(Nc1cccc(Cc2ccccc2)c1)Nc1cccn(Cc2ccccc2Cl)c1=O, the Ki was > 25100 nM.
In the case of O=C(O)Cc1cccc(NC(=O)Nc2cccn(Cc3ccccc3Cl)c2=O)c1, the Ki is reported as > 25100 nM.
For COC(=O)Cc1cccc(NC(=O)Nc2cccn(Cc3ccccc3Cl)c2=O)c1, the Ki was > 25100 nM.
Work on COc1cccc(NC(=O)Nc2cccn(Cc3ccccc3Cl)c2=O)c1 yielded a Ki of 158 nM.
In the case of COc1cccc(NC(=O)Nc2cccn(Cc3ccccc3)c2=O)c1, the Ki is reported as 1000 nM.
For CC(=O)c1cccc(NC(=O)Nc2cccn(Cc3ccccc3Cl)c2=O)c1, the Ki was > 25100 nM.
For O=C(Nc1ccc(Cl)cc1)Nc1cccn(Cc2ccccc2Cl)c1=O, the Ki was > 25100 nM.
COc1cccc(NC(=O)Nc2cccn(Cc3ccccc3F)c2=O)c1 showed a Ki of 501 nM.
Compound COc1cccc(NC(=O)Nc2cccn(Cc3ccccc3Br)c2=O)c1 has a Ki of 316 nM.
With Cc1ccc(NC(=O)Nc2cccn(Cc3ccccc3Cl)c2=O)cc1 the Ki was 3160 nM.
With CCc1ccc(NC(=O)Nc2cccn(Cc3ccccc3Cl)c2=O)cc1 the Ki was > 25100 nM.
In the case of COc1cccc(NC(=O)Nc2cccn(Cc3ccccc3C)c2=O)c1, the Ki is reported as 2510 nM.
COc1cccc(NC(=O)Nc2cccn(Cc3cccc(F)c3)c2=O)c1 showed a Ki of 1000 nM.
In the case of O=C(Nc1ccc(C(F)(F)F)cc1)Nc1cccn(Cc2ccccc2Cl)c1=O, the Ki is reported as > 25100 nM.
In the case of COc1cccc(NC(=O)Nc2cccn(Cc3cccc(Cl)c3)c2=O)c1, the Ki is reported as 398 nM.
With COc1cccc(NC(=O)Nc2cccn(Cc3cccc(C)c3)c2=O)c1 the Ki was 1260 nM.
In the case of COc1cccc(N(C)C(=O)Nc2cccn(Cc3ccccc3Cl)c2=O)c1, the Ki is reported as > 25100 nM.
With COc1cccc(C(=O)Nc2cccn(Cc3ccccc3Cl)c2=O)c1 the Ki was > 25100 nM.
COc1cccc(Cn2cccc(NC(=O)Nc3cccc(OC)c3)c2=O)c1 showed a Ki of 2000 nM.
For COc1cccc(NC(=O)Nc2cccn(Cc3ccc(F)cc3)c2=O)c1, the Ki was 1260 nM.
In the case of COc1cccc(CC(=O)Nc2cccn(Cc3ccccc3Cl)c2=O)c1, the Ki is reported as > 25100 nM.
For CCc1cccc(NC(=O)Nc2c(C)ccn(Cc3ccccc3Cl)c2=O)c1, the Ki was > 25100 nM.
For COc1cccc(NC(=O)Nc2cccn(Cc3ccc(Cl)cc3)c2=O)c1, the Ki was 1000 nM.
With COc1cccc(NC(=O)Nc2cccn(Cc3ccc(C)cc3)c2=O)c1 the Ki was 3160 nM.
COc1cccc(NC(=O)Nc2cc(C)cn(Cc3ccccc3Cl)c2=O)c1 showed a Ki of 1260 nM.
Compound CCc1cccc(NC(=O)Nc2cc(C)cn(Cc3ccccc3Cl)c2=O)c1 has a Ki of 200 nM.
For COc1ccc(Cn2cccc(NC(=O)Nc3cccc(OC)c3)c2=O)cc1, the Ki was 794 nM.
With COc1cccc(NC(=O)Nc2cccn(Cc3ccc(F)cc3Cl)c2=O)c1 the Ki was 398 nM.
Work on CCc1cccc(NC(=O)Nc2cc(Cl)cn(Cc3ccccc3Cl)c2=O)c1 yielded a Ki of 501 nM.
Work on COc1cccc(NC(=O)Nc2ccc(C)n(Cc3ccccc3Cl)c2=O)c1 yielded a Ki of 1260 nM.
COc1cccc(NC(=O)Nc2cccn(Cc3cc(F)ccc3Cl)c2=O)c1 showed a Ki of 794 nM.
In the case of O=C(Nc1ccccc1F)Nc1cccn(Cc2ccccc2Cl)c1=O, the Ki is reported as 158 nM.
Work on CCc1cccc(NC(=O)Nc2ccc(C)n(Cc3ccccc3Cl)c2=O)c1 yielded a Ki of 126 nM.
Compound CCc1cccc(NC(=O)Nc2cccn(Cc3cccc(C(F)(F)F)c3)c2=O)c1 has a Ki of 200 nM.
In the case of O=C(Nc1ccccc1Cl)Nc1cccn(Cc2ccccc2Cl)c1=O, the Ki is reported as 126 nM.
Work on O=C(Nc1ccccc1I)Nc1cccn(Cc2ccccc2Cl)c1=O yielded a Ki of 5010 nM.
Work on CCc1cccc(NC(=O)Nc2cccn(Cc3ccc(F)cc3Cl)c2=O)c1 yielded a Ki of 126 nM.
In the case of CCc1cccc(NC(=O)Nc2cccn(Cc3ccccc3F)c2=O)c1, the Ki is reported as 100 nM.
In the case of Cc1ccccc1NC(=O)Nc1cccn(Cc2ccccc2Cl)c1=O, the Ki is reported as 794 nM.
For CCc1ccccc1NC(=O)Nc1cccn(Cc2ccccc2Cl)c1=O, the Ki was 3980 nM.
Work on COc1cccc(NC(=O)Nc2cccn(Cc3c(F)cccc3Cl)c2=O)c1 yielded a Ki of 25.1 nM.
For CCc1cccc(NC(=O)Nc2cccn(Cc3c(F)cccc3Cl)c2=O)c1, the Ki was 6.31 nM.
In the case of COc1ccccc1NC(=O)Nc1cccn(Cc2ccccc2Cl)c1=O, the Ki is reported as 631 nM.
O=C(Nc1cccc(F)c1)Nc1cccn(Cc2ccccc2Cl)c1=O gave a Ki of 1580 nM.
Work on O=C(Nc1cccc(Cl)c1)Nc1cccn(Cc2ccccc2Cl)c1=O yielded a Ki of 1000 nM.
In the case of O=C(Nc1cccc(Br)c1)Nc1cccn(Cc2ccccc2Cl)c1=O, the Ki is reported as 1000 nM.
For O=C(Nc1cccc(I)c1)Nc1cccn(Cc2ccccc2Cl)c1=O, the Ki was 398 nM.
For N#Cc1cccc(NC(=O)Nc2cccn(Cc3ccccc3Cl)c2=O)c1, the Ki was > 25100 nM.

Target: Cytochrome P450 2C19 (Homo sapiens, UniProt P33261)
Sequence (P33261 whole entry): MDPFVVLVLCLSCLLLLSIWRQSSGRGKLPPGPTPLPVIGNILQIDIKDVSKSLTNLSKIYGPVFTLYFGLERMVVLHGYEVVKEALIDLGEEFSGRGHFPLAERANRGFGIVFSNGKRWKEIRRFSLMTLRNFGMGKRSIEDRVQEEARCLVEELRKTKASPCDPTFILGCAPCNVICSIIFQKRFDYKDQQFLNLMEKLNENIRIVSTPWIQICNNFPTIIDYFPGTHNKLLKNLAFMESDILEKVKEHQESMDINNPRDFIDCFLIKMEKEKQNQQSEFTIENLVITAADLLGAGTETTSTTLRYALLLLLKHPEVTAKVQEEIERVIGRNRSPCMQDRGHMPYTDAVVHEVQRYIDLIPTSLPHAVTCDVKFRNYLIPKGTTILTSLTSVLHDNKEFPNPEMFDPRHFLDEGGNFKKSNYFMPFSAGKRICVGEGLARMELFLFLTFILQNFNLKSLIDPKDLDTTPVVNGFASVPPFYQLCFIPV
Test: Inhibition of CYP2C19
Assay type: ADME
Settings: not given
Work on COc1cccc(NC(=O)Nc2cccn(Cc3c(F)cccc3Cl)c2=O)c1 yielded an IC50 of 4.5 µM.

From ChEMBL document CHEMBL1268956, “3-Urea-1-(phenylmethyl)-pyridones as novel, potent, and selective EP3 receptor antagonists” (Bioorg Med Chem Lett, 2010)
